Screening results: PubChem BioAssay, several laboratories
Only some compounds are listed: those with a hit (about 27% of all), similar ones and a draw of the others.
CYP2C19 act – increases human CYP2C19 enzyme activity | P33261 | recombinant CYP2C19, luciferin-H EGE luminescence; stronger effect = higher value; 0 = fully inhibited enzyme, 1 = untreated enzyme | activation factor at 5 µM | 96,000 tested, under 10 active | AID 1025;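 active = activation factor of at least 2 at 5 µM in the primary screen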;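 also: 0 = wells with 2.5 mM tranylcypromine and 1 = vehicle-only wells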
HIV Rev-RRE inh – inhibitors of HIV-1 Rev-RRE RNA interaction | P05866 | Rev peptide-RRE RNA binding, FRET | inhibition, % at 8 µM | 0.79% of 97,000 active | AID 704;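 active = inhibition above the screen-wide mean plus 3 SD, cut at about 35% in these data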;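 also: 0% = median DMSO wells and 100% = median Neomycin B control wells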
Target sequence (P05866 whole entry, looked up): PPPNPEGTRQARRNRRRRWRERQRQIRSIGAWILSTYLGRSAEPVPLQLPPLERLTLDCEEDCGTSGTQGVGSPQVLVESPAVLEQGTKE
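assay system = Cy5-tagged RRE RNA duplex with fluorescein-tagged Rev peptide | incubation = 5 + 15 min at 25 °C | also added = labelled Rev peptide | measure = % inhibition of FRET ratio versus controls | benchmarks = DMSO wells as 0% and neomycin B wells as 100% inhibition | measured by = FRET fluorescence readout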
CYP2C19 inh – blocks human cytochrome P450 2C19; P33261; CYP2C19 Supersomes, luciferin-H EGE luminescence, 30 min; inhibition, % at 5 µM; 21% of 96,000 active; AID 778;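 active = CYP2C19 inhibition above a set limit at 5 µM in the primary screen, cut at about 50% in these data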;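 also: plate controls were negative control wells for no effect and 2.5 mM tranylcypromine positive control for full effect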
CYP2C9 inhib – blocks human cytochrome P450 2C9 | AID 777 | 20% of 96,000 active | P11712 | inhibition, % at 5 µM | CYP2C9 Supersomes, luciferin-H conversion, luminescence;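 active = blocking of liver enzyme CYP2C9 beyond about 50% at 5 µM, limit read from the data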
Target sequence (P11712 whole entry, looked up): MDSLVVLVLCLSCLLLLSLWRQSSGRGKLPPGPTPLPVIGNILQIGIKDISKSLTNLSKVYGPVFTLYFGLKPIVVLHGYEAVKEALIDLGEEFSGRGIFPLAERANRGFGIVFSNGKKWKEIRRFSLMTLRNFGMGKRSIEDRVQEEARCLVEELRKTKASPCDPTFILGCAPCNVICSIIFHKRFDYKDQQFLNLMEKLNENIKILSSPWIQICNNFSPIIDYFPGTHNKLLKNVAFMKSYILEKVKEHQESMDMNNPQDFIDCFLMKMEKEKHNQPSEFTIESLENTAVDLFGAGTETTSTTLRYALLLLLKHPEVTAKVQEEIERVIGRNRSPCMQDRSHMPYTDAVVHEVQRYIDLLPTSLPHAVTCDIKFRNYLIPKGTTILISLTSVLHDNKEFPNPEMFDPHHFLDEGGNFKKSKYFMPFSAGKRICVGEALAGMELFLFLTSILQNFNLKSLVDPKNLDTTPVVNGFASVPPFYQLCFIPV
Cav32 inh – inhibitors of human Cav3.2 T-type calcium channel; O95180; Cav3.2-expressing cells, Fluo-4 calcium fluorescence FDSS; stronger effect = lower value; B-score at 10 µM; 4% of 100,000 active;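 active = single-dose well whose peak fluorescence ratio is a statistical outlier from its plate by either plate-standardised score or position-corrected B-score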
CYP2C9 act – increases human cytochrome P450 2C9 activity | recombinant CYP2C9, luciferin-H conversion, luminescence; stronger effect = higher value; factor 1 = untreated enzyme, 0 = blocked | AID 1024 | P11712 | activation factor at 5 µM | 1.4% of 96,000 active;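 active = activation factor of 2 or more for CYP2C9 at a 5 µM dose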;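 also: 0 = sulfaphenazole-blocked wells and 1 = vehicle-only wells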
Starred values were filed as active, the others as inactive; · = not tested or not shown.

SMILES | CYP2C19 act | HIV Rev-RRE inh | CYP2C19 inh | CYP2C9 inhib | Cav32 inh | CYP2C9 act
Cc1ccc(CCSCC(=O)O)cn1 | 1.1 | 5 | -7 | -5 | 1.5 | 1
O=C(CSc1nc2ccccc2[nH]1)NCc1ccco1 | 0.8 | 6 | 20 | 10 | 0.56 | 0.9
CN(C)/C=N/c1sccc1C(N)=O | 1.1 | 3 | -9 | -16 | 1 | 1.2
O=C(c1ccco1)N1CCN(c2nc3ccccc3n3nnnc23)CC1 | 0.8 | · | 19 | 47 | · | 0.5
CCN(CC)S(=O)(=O)c1ccc2[nH]c(=O)[nH]c2c1 | 0.9 | · | 10 | -11 | 0.081 | 1.1
CCN=C1SC(C(=O)Nc2cccc(C)c2)CC(=O)N1CC (stereo unspecified) | 0.2 | 2 | 80* | -141 | -0.69 | 2.4*
CCOc1cc(C(=O)Nc2cccc3ncccc23)cc(OCC)c1OCC | 0.9 | 8 | 11 | 16 | 0.062 | 0.8
CCOc1ccc(OCc2ccc(C(=O)Nc3cccnc3)o2)cc1 | 0.7 | 5 | 27 | 29 | 0.029 | 0.7
O=C(OCc1c(Cl)cccc1Cl)c1ccccn1 | 0.9 | 0 | 5 | -14 | -0.15 | 1.1
CNc1nnc(-c2ccncc2)s1 | 0.9 | 5 | 11 | 0 | 0.21 | 1
Cn1cc(CC(=O)NCCCN2CCCC2)c2ccccc21 | 0.9 | 7 | 10 | 17 | 0.016 | 0.8
COc1cccc(CNC(=O)C2CCCN(c3nn4c(=O)cc(C)nc4s3)C2)c1 (stereo unspecified) | 0.9 | · | 8 | -4 | 0.48 | 1
CC(C)Oc1ccc(C(=O)N/N=C/c2ccc(-c3ccc(S(=O)(=O)Nc4ncccn4)cc3)o2)cc1 | 0.8 | 4 | 19 | 84* | 0.81 | 0.2
CCc1ccc(N2CCCn3c2nc2c3c(=O)n(CCN3CCOCC3)c(=O)n2C)cc1 | 0.9 | · | 7 | 7 | · | 0.9
COc1ccc(S(=O)(=O)NC(C)(C)C)cc1-c1nnc2c3ccccc3c(C)nn12 | 0.3 | 8 | 66* | 46 | 0.1 | 0.5
CCOc1ccc(OCCCC(=O)O)cc1 | 1.2 | 0 | -18 | -17 | -0.019 | 1.2
CC1CN(C(NC(=O)C(C)(C)C)C(Cl)(Cl)Cl)CC(C)O1 (stereo unspecified) | 1 | 1 | 1 | 4 | 0.0076 | 1
O=C(O)C1NCCc2ccccc21 (stereo unspecified) | 0.7 | 6 | 32 | 74* | -0.18 | 0.3
COCCCNC(=O)CCn1c(=O)c2ccccc2n(CC(=O)Nc2ccc(C)cc2C)c1=O | 0.2 | 3 | 78* | 67* | 0.04 | 0.3
COc1ccc(S(=O)(=O)n2c(CCN3CCOCC3)nc3ccccc32)cc1 | 0.9 | · | 13 | -67 | -1.2 | 1.7
O=S1(=O)N=C(N2CCCc3ccccc32)c2ccccc21 | 0.8 | 4 | 20 | 7 | 1.5 | 0.9
Cc1cccc(NC(=O)Cc2coc3ccc4ccccc4c23)n1 | 0.1 | 9 | 88* | -127 | -3.6 | 2.3*
Cc1ccc(S(=O)(=O)c2ccc(C)cc2)cc1 | 0.7 | 0 | 29 | -54 | -0.017 | 1.5
CCOC(=O)CSc1nc2cc(C(=O)OC)ccc2c(=O)n1CCN1CCOCC1 | 0.3 | -1 | 69* | 12 | 0.22 | 0.9
Cn1c(=O)c2c(nc(CN3CCC(C(N)=O)CC3)n2Cc2c(Cl)cccc2Cl)n(C)c1=O | 0.8 | 2 | 19 | 68* | 1.4 | 0.3
SMILES | CYP2C19 act | HIV Rev-RRE inh | CYP2C19 inh | CYP2C9 inhib | Cav32 inh | CYP2C9 act
CCC[C@@H]1CCCO[C@@](C(=O)NCc2cc(C)n(C)n2)(C(F)(F)F)C1 | · | · | · | · | 1.1 | ·
Cc1ccc(N=Nc2c(N)n(-c3ccccc3)[nH]c2=O)cc1 | 1 | 0 | 0 | 17 | 0.031 | 0.8
O=c1c2c3nc4ccccc4nc3n(/N=C/c3cccs3)c2ncn1-c1ccccc1 | 1 | · | -4 | 6 | · | 0.9
C=CCNC(=O)CCCOc1ccc(C)cc1 | 0.3 | 3 | 73* | 60* | 1.3 | 0.4
COC(=O)[C@@]1(Cc2ccc(F)cc2)[C@H]2c3cc(C(=O)N(C)C)n(Cc4c(CO)[nH]cc(C)c4=O)c3C[C@H]2CN1C(=O)c1ccccc1 | · | · | · | · | -0.15 | ·
CC(C)CC(=O)NCc1ccc(F)cc1 | 0.8 | 0 | 22 | 13 | 0.087 | 0.9
Cc1ccc(C(=O)NCc2ccco2)cc1S(=O)(=O)Nc1cccc(Cl)c1 | 0.1 | -3 | 87* | 98* | -6* | 0
CCN(CC)C(=O)C1CCN(Cc2ccc(Br)cc2)CC1 | 0.8 | -3 | 25 | 12 | 0.18 | 0.9
CN(CC(=O)NCC1CCCO1)S(=O)(=O)c1cc(Cl)ccc1Cl (stereo unspecified) | 0.4 | -3 | 64* | -221 | 0.31 | 3.2*
CCN(CC)CCP(=O)(c1ccccc1)c1ccccc1 | 1.2 | -2 | -15 | 0 | -4* | 1
C=C1CCN([C@@H](CC(C)C)C(=O)N2CCCC2)S(=O)(=O)c2ccccc21 | · | · | · | · | 0.063 | ·
O=C(NCc1cccnc1)C1c2ccccc2C(=O)N1Cc1ccco1 (stereo unspecified) | 0.2 | 6 | 78* | 21 | 0.47 | 0.8
CCC(OC(=O)c1ccco1)C(=O)NCc1ccc(C)cc1 (stereo unspecified) | 0.8 | · | 23 | 28 | 0.55 | 0.7
CCOc1ccc(NC2c3ccccc3C(=O)N2Cc2ccco2)cc1 (stereo unspecified) | 0.8 | 10 | 23 | 74* | -4.7* | 0.3
Cc1ccc(C2CC(c3cccc(C)c3)n3ncnc3N2)cc1 (stereo unspecified) | 0 | · | 96* | 57* | -3.3 | 0.4
CCn1cc(S(=O)(=O)CC(=O)Nc2ccc3c(c2)OCO3)c2ccccc21 | · | · | · | · | -0.33 | ·
O=C(CCN1C(=O)c2ccccc2C1=O)NCCC1=CCCCC1 | · | -3 | · | · | 0.58 | ·
CCOc1ccc(/C(O)=C2\C(=O)C(=O)N(c3cc(C)on3)C2c2ccccc2OC)cc1 (stereo unspecified) | 1 | -5 | -1 | -9 | -0.19 | 1.1
CCOc1ccc(CNC(=O)CCCOc2cc(=O)n(C)c3ccccc23)cc1 | 0.3 | 10 | 69* | 78* | · | 0.2
COc1nc(N)c(S(=O)(=O)c2ccccc2)cc1C#N | 0.6 | 21 | 39 | -143 | 0.64 | 2.4*
COc1ccc(C2/C=C\CNCC(=O)N2Cc2ccc(F)cc2)cc1 (stereo unspecified) | · | · | · | · | -0.56 | ·
Cc1ccccc1N(C)S(=O)(=O)c1ccc2[nH]cc(C(=O)NCC3CCCO3)c(=O)c2c1 (stereo unspecified) | 0.5 | · | 53* | 91* | 0.53 | 0.1
CC1CN(C(=O)N2c3ccccc3Sc3ccccc32)C(C)CC1=O (stereo unspecified) | 0.5 | 9 | 48 | 34 | -4.6* | 0.7
COC(=O)c1ccc(Cn2cnc3c(cnn3-c3ccc(C)c(C)c3)c2=O)o1 | · | -1 | · | · | -1.5 | ·
Cc1ccnc(NC(=O)C23CC4CC(CC(C4)C2)C3)c1 | 0.1 | 0 | 94* | 17 | -6.1* | 0.8
